Screening results from PubChem.
Sampled rows, rich in hits. Any-hit rate of the full collection: about 2.1%.
MsrA inhibitor: inhibits bovine methionine sulfoxide reductase A; 0.75% of 360,000 active; inhibition, % at 15.5 µM; purified bovine MsrA, absorbance read-out; in the data active = inhibition above about 4.5%
PKA-R1A act: activators of PKA-R1A complex; P00514+P68181; PKA-R1A dissociation, Cy5-IP20 fluorescence polarization; scaled: DMSO 0%, 113 µM cGMP 100%; activation, % at 11.4 µM; 0.083% of 340,000 active;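 active = percent activation above the mean of all tested compounds plus 3 SD, cut at about 19% in these data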;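 also: higher means more PKAc released from R1A so a rise in polarization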
IMP-1 inh: inhibitors of Pseudomonas aeruginosa IMP-1 metallo-beta-lactamase; purified IMP-1, nitrocefin hydrolysis, epi-absorbance fluorescence; inhibition, % at 5.6 µM; 0.45% of 290,000 active;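 active = inhibition above the mean plus 3 SD of all compounds in the same screening run, cut at about 4.5% in these data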
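Assay system: purified recombinant IMP-1 beta-lactamase. Input: IMP-1 0.2 nM before substrate addition. Buffer or medium: Zinc- and detergent-supplemented HEPES buffer, pH 7.1. Schedule: 25 °C, 15 min preincubation, 25 min reaction. Signal: Epi-absorbance fluorescence, 480 nm excitation, 530 nm emission. Evaluation: percent inhibition from optical density relative to buffer-blank wells.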
bovine MsrA act: activators of bovine methionine sulfoxide reductase A; purified bovine MsrA, absorbance read-out; activation, % at 10.6 µM; 0.3% of 360,000 active; AID 602163; in the data active = activation above about 7.5%
VIM-2 inh: inhibitors of Pseudomonas aeruginosa VIM-2 metallo-beta-lactamase; 0.89% of 290,000 active; inhibition, % at 5.6 µM; purified VIM-2, nitrocefin hydrolysis, epi-absorbance fluorescence; AID 1527;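 active = inhibition above the mean of all tested compounds plus 3 SD, cutoff set per screening run, cut at about 7.5% in these data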;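 also: red hydrolysis product quenches plate fluorescence so inhibitors raise well fluorescence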
PKA-R2B activ: PKA-R2B complex activation. 0.079% of 340,000 active. AID 504700. PKA-R2B holoenzyme dissociation, Cy5-IP20 fluorescence polarization; R2B truncated from residue 108, S112A mutant; 0% DMSO only, 100% 113 µM cGMP. activation, % at 11.4 µM. P22694+P31323;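 active = activation above a cutoff set at the mean over all compounds plus 3 SD, cut at about 18% in these data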;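 also: higher means more holoenzyme dissociation and a rise in polarization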
Target sequence (P31323 whole entry, looked up, other chains not shown, the tested form may be a part): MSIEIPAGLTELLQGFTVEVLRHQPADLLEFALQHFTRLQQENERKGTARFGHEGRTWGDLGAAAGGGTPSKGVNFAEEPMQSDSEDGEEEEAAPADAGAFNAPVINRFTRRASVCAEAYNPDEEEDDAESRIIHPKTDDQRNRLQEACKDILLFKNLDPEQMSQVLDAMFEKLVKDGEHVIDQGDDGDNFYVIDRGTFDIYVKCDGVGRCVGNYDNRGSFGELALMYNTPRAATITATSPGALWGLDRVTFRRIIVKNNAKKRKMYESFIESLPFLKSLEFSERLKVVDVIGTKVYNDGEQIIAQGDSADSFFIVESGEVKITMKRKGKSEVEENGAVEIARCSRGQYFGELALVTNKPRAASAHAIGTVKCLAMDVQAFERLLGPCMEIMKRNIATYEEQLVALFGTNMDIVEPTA
MsrA activ conf: bovine methionine sulfoxide reductase A activation confirmed; shares compounds with bovine MsrA act; purified bovine MsrA, absorbance read-out; activation, % at 10.6 µM; 12% of 1,000 active; in the data active = activation above about 4%;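 also: enzyme coupled to thioredoxin and thioredoxin reductase with NADPH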
Numbers stand for hits; 0 = inactive; - = no result given; ! = not active in a repeat.

SMILES	MsrA inhibitor	PKA-R1A act	IMP-1 inh	bovine MsrA act	VIM-2 inh	PKA-R2B activ	MsrA activ conf
CC(c1nnnn1C1CCCCC1)N(Cc1ccccc1)Cc1cccnc1 (stereo unspecified)	0	0	0	11	0	0	0
O=C(COC(=O)c1c[nH]c2ccccc12)NC1CCCC1	0	0	-	22	-	0	0
Cn1c(=O)n(CC(=O)O)c(=O)c2c1nc1n2CCS1	0	0	0	8.5!	0	0	0
O=C(COC(=O)c1cncc(Br)c1)NC12CC3CC(CC(C3)C1)C2	0	-	-	9.3	-	-	0
CC(C)OP(=O)(OC(C)C)C(C)NC(=O)Cc1ccccc1 (stereo unspecified)	0	0	0	17	0	0	0
COc1ccc(C(CNC(=O)C(C)c2ccc3cc(OC)ccc3c2)N(C)C)cc1 (stereo unspecified)	0	0	0	0	0	0	-
COc1ccc(CC(=O)N2CCCc3ccccc32)cc1OC	0	0	0	9.6	0	0	0
O=C(N/N=C/c1cc([N+](=O)[O-])ccc1Cl)c1ccc2nc[nH]c2c1	0	0	0	0	0	0	-
COc1ccc(-n2cc(CN3CCC(OC)CC3)c(-c3cccc(F)c3)n2)cc1	0	0	0	8.2	0	0	0
CN(C)S(=O)(=O)c1ccc(C(=O)OCC2CC2(Cl)Cl)cc1 (stereo unspecified)	0	0	0	0	0	0	-
O=C(CSCc1ccc(Cl)cc1)NN=C1CCCC1	0	0	0	8.1	0	0	0
CCn1c2ccccc2c2nnc(SCCN3CCOCC3)nc21	0	0	0	0	0	0	-
O=C(/C=C/c1cccc(C(F)(F)F)c1)OCC(=O)N1CCN(c2ccccc2)CC1	0	0	-	0	-	0	-
COc1cc(/C=N/NC(=O)c2cnccn2)cc(OC)c1OC	0	0	0	0	0	0	-
Cc1ccc2nc(-c3cccc(Cl)c3)c(Cc3ccccc3C(F)(F)F)n2c1	0	-	-	-	-	-	-
COc1ccc(Nc2nc3ccccc3n3cnnc23)cc1Cl	0	0	0	0	0	0	-
O=C(CSc1nc2c(c(C(F)(F)F)n1)CCc1ccccc1-2)NCc1ccco1	0	0	0	0	0	0	-
Cc1ccc(Nc2n[nH]c(=S)s2)cc1C	0	0	-	7.8	-	0	0
CC(C)CCN1CC(C(=O)NC(C)C)CC1=O (stereo unspecified)	0	0	0	11	0	0	0
O=C(c1ccco1)N1CCN(CCCCOc2ccc(F)cc2)CC1	0	0	0	9.4	0	0	0
Cn1c(=O)cc(OCCCC(=O)N2CCCCC2)c2ccccc21	0	0	0	0	0	0	-
Cc1cccc(C)c1Nc1nnc(SCC(=O)NCc2cccs2)s1	0	0	0	0	0	0	-
C/C(CC(=O)NC12CC3CC(CC(C3)C1)C2)=N\NC(=O)c1cnccn1	0	0	0	14	0	0	0
NNC(=O)c1oc2nc(-c3ccco3)cc(-c3ccco3)c2c1N	0	-	0	8.2	0	-	0
N/C(=N\OC(=O)COc1ccc(Cl)cc1Cl)c1ccncc1	0	0	0	0	0	0	-
SMILES	MsrA inhibitor	PKA-R1A act	IMP-1 inh	bovine MsrA act	VIM-2 inh	PKA-R2B activ	MsrA activ conf
CCc1cc2c(-c3ccccc3)cc(=O)oc2cc1OC(=O)c1cccs1	0	0	0	11	0	0	0
Cc1noc(C)c1NC(=O)N(C)C[C@H]1Oc2ccc(NC(=O)NC(C)C)cc2C(=O)N([C@H](C)CO)C[C@@H]1C	0	0	-	0	-	0	-
C=CCn1cccc(C(=O)Nc2ccc(Cl)cc2)c1=O	0	0	0	7.8	0	0	0
CCOC(=O)N1CCN(c2c(F)cc3[nH]c(=S)[nH]c3c2Br)CC1	0	0	0	12	0	0	0
COc1ccc(CCNC(=O)C2CCN(C(=O)c3ccc(Cl)cc3)CC2)cc1OC	0	0	0	0	0	0	-
COc1ccc(C(=O)Nc2ccnn2C2CCN(CCC(C)c3ccc(C)o3)CC2)cc1 (stereo unspecified)	0	0	0	0	0	0	-
Cc1cccc(C)c1NC(=O)CN(C)C(=O)CCc1nc2sc3c(c2c(=O)[nH]1)CCCC3	0	0	-	8.8	-	0	0
CC(C)(C)OC(=O)NCc1ccc(CNC(=O)c2[nH]cnc2C(=O)NC2CCN(C(=O)OC(C)(C)C)CC2)cc1	-	0	-	12	-	0	0
C/C(CC(=O)Nc1ccc2ccccc2c1)=N\NC(=O)c1cnccn1	0	0	0	0	0	0	-
Cc1cccc(NC(=O)CN2CCN(C(=O)CN3C(=O)NC4(CCCCC4C)C3=O)CC2)c1C (stereo unspecified)	0	0	-	0	-	0	-
Cc1ccc(S(=O)(=O)N2CCN(C(=O)COC(=O)COc3ccccc3)CC2)cc1	0	0	0	9.9	0	0	0
CC1(C)Cc2c(sc(NC(=O)COc3ccc(Cl)cc3)c2C(N)=O)C(C)(C)N1	0	0	0	12	0	0	0
N#CCCN(Cc1cccnc1)C(=O)Nc1ccc(Cl)c(Cl)c1	0	0	0	9.1	0	0	0
COc1cccc(-c2nc(N3CCC(C)CC3)c3ccccc3n2)c1O	0	0	0	8.2	0	0	0
COc1ccc(CN2C[C@H](COCc3ccccc3)Oc3cccc(N4CCCC4)c3S2(=O)=O)cc1	0	-	-	-	-	-	-
NC(=O)c1cc(S(=O)(=O)N2CCCC2)ccc1OCCOc1ccccc1F	0	0	-	11	-	0	0
CCOC(=O)CC(NC(=O)c1cccc2c1C(=O)N(Cc1cccnc1)C2)c1ccc(OCC)c(OC)c1 (stereo unspecified)	0	0	0	8.6	0	0	0
CC(=O)N1c2ccc(S(=O)(=O)N(C)CC(=O)Nc3cccc(C)c3)cc2CC1C (stereo unspecified)	0	0	0	0	0	0	-
CCCCc1c(-c2ccccc2OC)ncn1Cc1ccc(F)c(F)c1	0	-	-	-	-	-	-
Nc1ccc(S(=O)(=O)c2ccc(N)nc2)cc1	0	-	-	7.7	-	-	0
O=C(Nc1ccc([N+](=O)[O-])cc1)Nn1cnnc1	0	0	0	0	0	0	-
Cc1ccc(CC2C(=O)N(c3ncccn3)C(=O)C2C)cc1 (stereo unspecified)	0	0	4.9	20	0	0	0
COc1ccc(C(=O)N2CCCCC2c2cc(C(=O)Nc3cccc(C#N)c3)no2)cc1 (stereo unspecified)	0	-	-	0	-	-	-
O=S(=O)(c1ccc2c(c1)OCCO2)N1CCC(c2nc3ccc(Cl)cc3[nH]2)CC1	0	0	0	0	0	0	-
Cn1c(=O)c2cc(NC(=O)CCc3ccccc3)ccc2n1Cc1cccc(C(F)(F)F)c1	0	-	-	7.8	-	-	0
CSc1ccc(/C=C(\C#N)C(=O)NC2CCCCC2)cc1	0	0	0	0	0	0	-
COc1ccc(NC(=O)c2sc3nc(N4CCOCC4)c4c(c3c2N)CC(C)(C)OC4)cc1	0	0	0	0	0	0	-
Cn1c(=O)c2c(nc(NCCCO)n2Cc2cccc(C(F)(F)F)c2)n(C)c1=O	0	0	0	8.3	0	0	0
